Converted amounts (≈) assume the structure as drawn.
Columns and labels:
Staphylococcus aureus [1] = test: Antibacterial activity against Staphylococcus aureus BSA678 isolate with gyrA Ser84Leu, Ser85Pro and grlA Ser80Phe, Glu84Lys mutant assessed as doubling time of bacterial growth at 1 ug/ml
Staphylococcus aureus [2] = test: Antibacterial activity against Staphylococcus aureus ACH-0186 isolate with gyrA Ser84Leu and grlA Ser80Phe mutant assessed as doubling time of bacterial growth at 1 ug/ml; type: functional
Method in brief: (§1)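 Overnight cultures in MH or Mueller-Hinton II medium at 37°C with aeration were diluted to OD625 of about 0.05. Turbidity was read every 30 min over the first 7 h. Doubling time was estimated from log OD625 versus time growth curves.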

Staphylococcus aureus [3] = test: Antibacterial activity against Staphylococcus aureus ACH-0203 isolate with gyrA Ser84Leu and grlA Ser80Phe, Ala116Val mutant assessed as doubling time of bacterial growth at 1 ug/ml; type: functional
Method in brief: as §1

Staphylococcus aureus [4] = test: Antibacterial activity against Staphylococcus aureus ACH-0129 isolate with gyrA Ser84Leu, Glu88Val and grlA Ser80Phe, Ala116Val mutant assessed as doubling time of bacterial growth at 1 ug/ml; type: functional
Method in brief: as §1

Staphylococcus aureus [5] = test: Antibacterial activity against Staphylococcus aureus ACH-0201 isolate with gyrA Ser84Leu, Glu88Val and grlA Ser80Phe, Ala116Val mutant after 24 hrs by broth microdilution method; type: functional
Staphylococcus aureus [6] = test: Antibacterial activity against Staphylococcus aureus ACH-0126 isolate with gyrA Ser84Leu and grlA Ser80Phe mutant after 24 hrs by broth microdilution method; type: functional
Staphylococcus aureus [7] = test: (§2) Antibacterial activity against Staphylococcus aureus ACH-0129 isolate with gyrA Ser84Leu, Glu88Val and grlA Ser80Phe, Ala116Val mutant after 24 hrs by broth microdilution method; type: functional
Staphylococcus aureus [8] = test: Antibacterial activity against Staphylococcus aureus ACH-0192 isolate with gyrA Ser84Leu and grlA Ser80Phe, Ala116Val mutant after 24 hrs by broth microdilution method; type: functional
Staphylococcus aureus [9] = test: Antibacterial activity against Staphylococcus aureus ACH-0203 isolate with gyrA Ser84Leu and grlA Ser80Phe, Ala116Val mutant after 24 hrs by broth microdilution method; type: functional
Method in brief: (§3)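 Broth microdilution per CLSI guidelines. MIC taken as the lowest concentration preventing visible growth at 24 h. Each MIC determined at least twice.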

Staphylococcus aureus [10] = test: Antibacterial activity against Staphylococcus aureus ACH-0206 isolate with gyrA Ser84Leu mutant after 24 hrs by broth microdilution method; type: functional
Method in brief: as §3

Staphylococcus aureus [11] = test: Antibacterial activity against Staphylococcus aureus ACH-0130 isolate with gyrA Ser84Leu, Glu88Val and grlA Ser80Phe, Ala116Val mutant assessed as doubling time of bacterial growth at 1 ug/ml; type: functional
Method in brief: as §1

Staphylococcus aureus [12] = test: Antibacterial activity against Staphylococcus aureus ATCC 700699 isolate with gyrA Ser84Leu, Glu409Lys and grlA Ser80Phe mutant assessed as doubling time of bacterial growth at 1 ug/ml; type: functional
Method in brief: as §1

Staphylococcus aureus [13] = test: Antibacterial activity against Staphylococcus aureus ACH-0231 isolate with gyrA Ser84Leu, Glu88Lys and grlA Ser80Tyr, Glu84Gly mutant after 24 hrs by broth microdilution method; type: functional
Staphylococcus aureus [14] = test: Antibacterial activity against Staphylococcus aureus ACH-0141 isolate with gyrA Ser84Leu, Glu88Val and grlA Ser80Phe, Ala116Val mutant after 24 hrs by broth microdilution method; type: functional
Staphylococcus aureus [15] = test: Antibacterial activity against Staphylococcus aureus ACH-0141 isolate with gyrA Ser84Leu, Glu88Val and grlA Ser80Phe, Ala116Val mutant assessed as doubling time of bacterial growth at 1 ug/ml; type: functional
Method in brief: as §1

DNA gyrase subunit A = DNA gyrase subunit A (Staphylococcus aureus, UniProt P20831, S84L); test: Inhibition of Staphylococcus aureus DNA gyrase gyrA S84L mutant supercoiling activity assessed as effect on conversion of relaxed pBR322 DNA to supercoiled form
Staphylococcus aureus [16] = test: Antibacterial activity against Staphylococcus aureus ATCC 700699 isolate with gyrA Ser84Leu, Glu409Lys and grlA Ser80Phe mutant after 24 hrs by broth microdilution method; type: functional; settings: ATCC 700699, 24 h
Staphylococcus aureus [17] = test: Antibacterial activity against Staphylococcus aureus ACH-0201 isolate with gyrA Ser84Leu, Glu88Val and grlA Ser80Phe, Ala116Val mutant assessed as doubling time of bacterial growth at 1 ug/ml; type: functional
Method in brief: as §1

[18] = Inhibition of Staphylococcus aureus wild-type topoisomerase 4 decatenation activity assessed as unlinking of DNA microcircles from kinetoplast DNA
Method in brief: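 S. aureus topo IV reconstituted from His-purified recombinant GrlA and GrlB (E. coli BL21(DE3)pLysS expression), mixed 1:1 molar on ice 10 min. 0.1 μg catenated kDNA with 2 U enzyme, 30 min at 37°C in 1 mM ATP, 5 mM DTT, 5 mM MgCl2, 50 μg/ml BSA, 50 mM Tris-HCl pH 7.5, 250 mM potassium glutamate. Products on 1% agarose gel, ethidium-stained, quantitated; IC50 by nonlinear regression.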

Staphylococcus aureus [19] = test: Antibacterial activity against Staphylococcus aureus ACH-0231 isolate with gyrA Ser84Leu, Glu88Lys and grlA Ser80Tyr, Glu84Gly mutant assessed as doubling time of bacterial growth at 1 ug/ml; type: functional
Method in brief: as §1

Staphylococcus aureus [20] = test: Antibacterial activity against Staphylococcus aureus ATCC 29213 assessed as doubling time of bacterial growth at 1 ug/ml; type: functional
Method in brief: as §1

Staphylococcus aureus [21] = test: Antibacterial activity against Staphylococcus aureus BSA643 isolate with gyrA Ser84Leu and grlA Ser80Tyr, Glu84Gly mutant after 24 hrs by broth microdilution method; type: functional
Staphylococcus aureus [22] = test: Antibacterial activity against Staphylococcus aureus ACH-0216 isolate with grlA Ser80Phe mutant after 24 hrs by broth microdilution method; type: functional
Method in brief: as §3

Staphylococcus aureus [23] = test: Antibacterial activity against Staphylococcus aureus NY2746 isolate with gyrA Ser84Leu and grlA Ser80Phe mutant after 24 hrs by broth microdilution method; type: functional
Staphylococcus aureus [24] = test: Antibacterial activity against Staphylococcus aureus BSA678 isolate with gyrA Ser84Leu, Ser85Pro and grlA Ser80Phe, Glu84Lys mutant after 24 hrs by broth microdilution method
Staphylococcus aureus [25] = test: Antibacterial activity against Staphylococcus aureus ACH-0218 isolate with grlA Glu84Lys mutant after 24 hrs by broth microdilution method; type: functional
Method in brief: as §3

[26] = Inhibition of Staphylococcus aureus […] topoisomerase 4 grlA S80F mutant decatenation activity assessed as unlinking of DNA microcircles from kinetoplast DNA
Method in brief: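 Recombinant S. aureus GrlA (Ser80Phe) and GrlB were mixed 1:1 molar on ice for 10 min. kDNA (0.1 μg) with 2 U enzyme, 30 min at 37°C, in 1 mM ATP, 5 mM MgCl2, 250 mM K-glutamate, 50 mM Tris pH 7.5. Reactions stopped with EDTA, run on 1% agarose-TBE and ethidium-stained, minicircles quantitated. IC50 by nonlinear regression.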

Staphylococcus aureus [27] = test: Antibacterial activity against Staphylococcus aureus ATCC 29213 after 24 hrs by broth microdilution method; type: functional; settings: ATCC 29213, 24 h
Method in brief: as §3

Staphylococcus aureus [28] = test: Antibacterial activity against Staphylococcus aureus ACH-0126 isolate with gyrA Ser84Leu and grlA Ser80Phe mutant assessed as doubling time of bacterial growth at 1 ug/ml; type: functional
Method in brief: as §1

Staphylococcus aureus [29] = test: Antibacterial activity against Staphylococcus aureus NY2746 isolate with gyrA Ser84Leu and grlA Ser80Phe mutant assessed as doubling time of bacterial growth at 1 ug/ml; type: functional
Method in brief: as §1

Staphylococcus aureus [30] = test: Antibacterial activity against Staphylococcus aureus ACH-0204 isolate with gyrA Ser84Leu mutant after 24 hrs by broth microdilution method; type: functional
Method in brief: as §3

Staphylococcus aureus [31] = test: Antibacterial activity against Staphylococcus aureus ACH-0186 isolate with gyrA Ser84Leu and grlA Ser80Phe, Ala116Val mutant after 24 hrs by broth microdilution method; type: functional
Staphylococcus aureus [32] = test: Antibacterial activity against Staphylococcus aureus ATCC 33591 isolate after 24 hrs by broth microdilution method; type: functional; settings: ATCC 33591, 24 h
Method in brief: as §3

Staphylococcus aureus [33] = test: as §2; type: functional; remark: listed apart in the source
Staphylococcus aureus [34] = test: Antibacterial activity against Staphylococcus aureus ACH-0192 isolate with gyrA Ser84Leu and grlA Ser80Phe, Ala116Val mutant assessed as doubling time of bacterial growth at 1 ug/ml; type: functional
Method in brief: as §1

Staphylococcus aureus [35] = test: Antibacterial activity against Staphylococcus aureus BSA643 isolate with gyrA Ser84Leu and grlA Ser80Tyr, Glu84Gly mutant assessed as doubling time of bacterial growth at 1 ug/ml; type: functional
Method in brief: as §1

Staphylococcus aureus [36] = test: Antibacterial activity against Staphylococcus aureus ACH-0210 isolate with gyrA Ser84Leu and grlA Ser80Phe mutant after 24 hrs by broth microdilution method; type: functional
Staphylococcus aureus [37] = test: Antibacterial activity against Staphylococcus aureus ACH-0221 isolate with gyrA Ser84Leu mutant after 24 hrs by broth microdilution method; type: functional
Method in brief: as §3

Structure (SMILES)	MIC (Staphylococcus aureus [5]) [µg/mL]	MIC (Staphylococcus aureus [6]) [µg/mL]	MIC (Staphylococcus aureus [7]) [µg/mL]	MIC (Staphylococcus aureus [8]) [µg/mL]	MIC (Staphylococcus aureus [9]) [µg/mL]	MIC (Staphylococcus aureus [10]) [µg/mL]	MIC (Staphylococcus aureus [13]) [µg/mL]	MIC (Staphylococcus aureus [14]) [µg/mL]	IC50 (DNA gyrase subunit A) [µM]	MIC (Staphylococcus aureus [16]) [µg/mL]	IC50 [18] [µM]	MIC (Staphylococcus aureus [21]) [µg/mL]	MIC (Staphylococcus aureus [22]) [µg/mL]	MIC (Staphylococcus aureus [23]) [µg/mL]	MIC (Staphylococcus aureus [24]) [µg/mL]	MIC (Staphylococcus aureus [25]) [µg/mL]	IC50 [26] [µM]	MIC (Staphylococcus aureus [27]) [µg/mL]	MIC (Staphylococcus aureus [30]) [µg/mL]	MIC (Staphylococcus aureus [31]) [µg/mL]	other results
COc1c(-c2ccnc(C)c2)c(F)cc2c(=O)c3c(=O)[nH]sc3n(C3CC3)c12	2 (≈ 5.03 µM)	0.125 (≈ 0.315 µM)	0.5 (≈ 1.26 µM)	0.5 (≈ 1.26 µM)	1 (≈ 2.52 µM)	0.015 (≈ 0.0377 µM)	2 (≈ 5.03 µM)	2 (≈ 5.03 µM)	52.3	0.25 (≈ 0.629 µM)	1	0.125 (≈ 0.315 µM)	0.008 (≈ 0.0201 µM)	0.25 (≈ 0.629 µM)	0.5 (≈ 1.26 µM)	0.008 (≈ 0.0201 µM)	15.8	0.004 (≈ 0.0101 µM)	0.016 (≈ 0.0403 µM)	0.5 (≈ 1.26 µM)	Time (Staphylococcus aureus [1]): 42 min; Time (Staphylococcus aureus [2]): 34 min; Time (Staphylococcus aureus [3]): 338 min; Time (Staphylococcus aureus [4]): 40 min; Time (Staphylococcus aureus [11]): 52 min; Time (Staphylococcus aureus [12]): 39 min; Time (Staphylococcus aureus [15]): 340 min; Time (Staphylococcus aureus [17]): 180 min; Time (Staphylococcus aureus [19]): 35 min; Time (Staphylococcus aureus [20]): 30 min; Time (Staphylococcus aureus [28]): 34 min; Time (Staphylococcus aureus [29]): 33 min; MIC (Staphylococcus aureus [32]): 0.004 µg/mL (≈ 0.0101 µM); MIC (Staphylococcus aureus [33]): 0.5 µg/mL (≈ 1.26 µM); Time (Staphylococcus aureus [34]): 121 min; Time (Staphylococcus aureus [35]): 38 min; MIC (Staphylococcus aureus [36]): 0.125 µg/mL (≈ 0.315 µM); MIC (Staphylococcus aureus [37]): 0.03 µg/mL (≈ 0.0755 µM)
COc1c(-c2cc(C)nc(C)c2)c(F)cc2c(=O)c3c(=O)[nH]sc3n(C3CC3)c12	1 (≈ 2.43 µM)	0.125 (≈ 0.304 µM)	0.5 (≈ 1.22 µM)	1 (≈ 2.43 µM)	1 (≈ 2.43 µM)	0.015 (≈ 0.0365 µM)	1 (≈ 2.43 µM)	2 (≈ 4.86 µM)	21.5	0.125 (≈ 0.304 µM)	0.8	0.125 (≈ 0.304 µM)	0.008 (≈ 0.0194 µM)	0.25 (≈ 0.608 µM)	0.5 (≈ 1.22 µM)	0.004 (≈ 0.00972 µM)	9.3	0.004 (≈ 0.00972 µM)	0.016 (≈ 0.0389 µM)	0.25 (≈ 0.608 µM)	MIC (Staphylococcus aureus [32]): 0.004 µg/mL (≈ 0.00972 µM); MIC (Staphylococcus aureus [33]): 0.5 µg/mL (≈ 1.22 µM); MIC (Staphylococcus aureus [36]): 0.125 µg/mL (≈ 0.304 µM); MIC (Staphylococcus aureus [37]): 0.03 µg/mL (≈ 0.0729 µM)
